These results are taken from ChEMBL document CHEMBL5108071, “Potent and Specific Activators for Mitochondrial Sirtuins Sirt3 and Sirt5” (J Med Chem, 2022).

The target of assay [1] is T1, NAD-dependent protein deacetylase sirtuin-1 (Homo sapiens) (UniProt Q96EB6).
T1 sequence (whole entry): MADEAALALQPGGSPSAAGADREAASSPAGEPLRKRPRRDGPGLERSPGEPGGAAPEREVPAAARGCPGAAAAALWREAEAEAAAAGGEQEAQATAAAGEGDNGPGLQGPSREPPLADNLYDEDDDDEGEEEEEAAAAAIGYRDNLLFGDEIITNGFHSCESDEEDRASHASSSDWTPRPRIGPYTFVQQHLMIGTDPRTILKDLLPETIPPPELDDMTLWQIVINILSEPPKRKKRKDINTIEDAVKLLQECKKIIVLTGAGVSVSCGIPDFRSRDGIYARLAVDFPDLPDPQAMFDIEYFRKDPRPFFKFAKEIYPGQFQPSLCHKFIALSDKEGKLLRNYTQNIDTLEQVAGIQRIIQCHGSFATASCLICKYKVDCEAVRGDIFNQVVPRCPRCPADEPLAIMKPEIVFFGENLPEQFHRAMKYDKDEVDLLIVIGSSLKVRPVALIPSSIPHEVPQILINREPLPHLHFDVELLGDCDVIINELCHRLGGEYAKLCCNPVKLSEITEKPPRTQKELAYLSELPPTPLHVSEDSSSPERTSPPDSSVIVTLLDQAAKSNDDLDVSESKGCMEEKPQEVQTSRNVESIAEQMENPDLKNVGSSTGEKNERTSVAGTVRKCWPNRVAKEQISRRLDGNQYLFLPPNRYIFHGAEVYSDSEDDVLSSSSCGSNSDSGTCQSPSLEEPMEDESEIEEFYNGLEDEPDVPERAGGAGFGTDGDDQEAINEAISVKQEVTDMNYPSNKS
Kind of assay: Activation of N-terminal his-tagged human SIRT1 expressed in Escherichia coli assessed as fold activation at 10 to 100 uM using p53-acK381 as substrate in presence of NAD+. The conditions noted are these: filed as activator, dose 10-100 µM. Put shortly: (§1)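 Coupled enzymatic deacylation assay (nicotinamidase/GDH-coupled, continuous): 1.5 μM recombinant Sirtuin (expressed in E. coli, Ni-NTA purified, tag removed, size-exclusion purified) with 50 μM substrate peptide and 100 μM NAD+, without or with 10 μM or 100 μM 1,4-DHP, 5% final DMSO. Activity expressed relative to no-compound control.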

In assay [2] the target is NAD-dependent protein deacylase sirtuin-5, mitochondrial (Homo sapiens) (UniProt Q9NXA8). Description: Activation of N-terminal his-tagged human SIRT5 (34 to 302 residues) expressed in Escherichia coli assessed as fold activation at 10 uM using CPS1-succ537 as substrate in presence of NAD+. The following applies: filed as activator. The essentials: as §1
Target sequence in this assay (Q9NXA8 37-310 limits assumed): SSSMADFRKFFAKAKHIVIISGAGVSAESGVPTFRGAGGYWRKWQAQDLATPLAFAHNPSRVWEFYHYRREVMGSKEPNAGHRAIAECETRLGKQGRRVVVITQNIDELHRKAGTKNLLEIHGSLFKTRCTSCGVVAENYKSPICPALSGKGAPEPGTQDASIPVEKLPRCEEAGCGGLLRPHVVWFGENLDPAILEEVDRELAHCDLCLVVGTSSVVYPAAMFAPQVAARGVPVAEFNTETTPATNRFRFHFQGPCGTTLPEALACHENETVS
For assay [3] the target is unchanged. Kind of assay: Activation of N-terminal his-tagged human SIRT5 (34 to 302 residues) expressed in Escherichia coli assessed as fold activation at 100 uM using CPS1-succ537 as substrate in presence of NAD+. The following applies: filed as activator. Put shortly:
as §1
Target sequence in this assay (Q9NXA8 37-310 limits assumed): as above

Assay [4] shares this target. Kind of assay: Activation of N-terminal his-tagged human SIRT5 (34 to 302 residues) expressed in Escherichia coli assessed as fold activation at 10 to 100 uM using CPS1-succ537 as substrate in presence of NAD+. The conditions noted are these: filed as activator, dose 10-100 µM. The essentials:
as §1
Target sequence in this assay (Q9NXA8 37-310 limits assumed): as above

Assay [5] addresses T1, NAD-dependent protein deacetylase sirtuin-1 (Homo sapiens). Kind of assay: Activation of N-terminal his-tagged human SIRT1 expressed in Escherichia coli at 10 to 100 uM using p53-acK381 as substrate in presence of NAD+. The following applies: filed as activator, dose 10-100 µM. Put shortly: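 Compound titration in the nicotinamidase/GDH-coupled deacylation assay. 1.5 μM recombinant Sirt1 (E. coli-expressed, Ni-NTA purified, tag removed, size-exclusion purified) was used with 50 μM p53-acK381 peptide and 100 μM NAD+. 1,4-DHP was added at the indicated concentrations in 5% final DMSO.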

Assay [6] addresses T2, NAD-dependent protein deacetylase sirtuin-2 (Homo sapiens) (UniProt Q8IXJ6).
T2 sequence (whole entry): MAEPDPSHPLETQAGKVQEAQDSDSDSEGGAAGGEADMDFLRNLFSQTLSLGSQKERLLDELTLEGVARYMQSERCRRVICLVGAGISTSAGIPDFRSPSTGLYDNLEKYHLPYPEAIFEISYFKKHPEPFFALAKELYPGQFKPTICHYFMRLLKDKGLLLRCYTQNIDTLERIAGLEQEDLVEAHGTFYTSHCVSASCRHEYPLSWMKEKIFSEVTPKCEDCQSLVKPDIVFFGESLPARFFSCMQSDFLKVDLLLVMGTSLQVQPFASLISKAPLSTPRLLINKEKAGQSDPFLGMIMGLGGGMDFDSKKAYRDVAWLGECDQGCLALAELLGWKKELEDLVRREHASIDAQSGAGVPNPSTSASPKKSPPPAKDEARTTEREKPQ
Description: Activation of N-terminal SUMO-tagged human SIRT2 (43 to 356 residues) expressed in Escherichia coli assessed as deacetylation of substrate at 100 uM using acetylated alpha tubulin-K2 as substrate in presence of NAD+. The conditions noted are these: filed as activator. The essentials: as §1

Assay [7] addresses T1, NAD-dependent protein deacetylase sirtuin-1 (Homo sapiens). Description: Activation of N-terminal his-tagged human SIRT1 expressed in Escherichia coli assessed as fold activation at 100 uM using p53-acK381 as substrate in presence of NAD+. The conditions noted are these: filed as activator. The essentials: as §1
For assay [8], the target named is T3, NAD-dependent protein deacetylase sirtuin-3, mitochondrial (Homo sapiens) (UniProt Q9NTG7).
T3 sequence (whole entry): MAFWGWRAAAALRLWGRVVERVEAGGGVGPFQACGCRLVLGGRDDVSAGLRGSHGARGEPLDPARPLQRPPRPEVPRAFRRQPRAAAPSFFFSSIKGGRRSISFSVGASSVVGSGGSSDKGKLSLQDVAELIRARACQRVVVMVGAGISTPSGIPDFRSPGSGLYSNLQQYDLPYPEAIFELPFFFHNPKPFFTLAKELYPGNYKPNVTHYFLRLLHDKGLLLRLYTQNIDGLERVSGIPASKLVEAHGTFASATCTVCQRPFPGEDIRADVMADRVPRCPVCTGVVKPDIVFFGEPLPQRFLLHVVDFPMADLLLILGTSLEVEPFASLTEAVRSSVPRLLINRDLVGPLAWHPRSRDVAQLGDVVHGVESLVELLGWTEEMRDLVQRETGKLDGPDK
Description: Activation of N-terminal his-tagged human SIRT3 (114 to 380 residues) expressed in Escherichia coli assessed as fold activation at 100 uM using ACS2-acK642 as substrate in presence of NAD+. The following applies: filed as activator. Put shortly:
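Coupled continuous enzymatic assay (nicotinamidase/GDH-linked): 1.5 µM purified Sirt3 with 50 µM ACS2-acK642 peptide and 100 µM NAD+, compound at 10 µM, 100 µM or titrated, 5% DMSO final; fold deacetylation versus no-compound control.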

The target in assay [9] is NAD-dependent protein deacylase sirtuin-5, mitochondrial (Homo sapiens) (UniProt Q9NXA8). Description: Activation of SIRT5 in human CAPAN-1 cells assessed as decrease in GOT1 acetylation at 20 uM incubated for 24 hrs by Western blot analysis. The conditions noted are these: filed as activator. (A western blot detects proteins with antibodies after separation by electrophoresis.)
Target sequence in this assay (Q9NXA8 whole entry, looked up, the tested form may be a part): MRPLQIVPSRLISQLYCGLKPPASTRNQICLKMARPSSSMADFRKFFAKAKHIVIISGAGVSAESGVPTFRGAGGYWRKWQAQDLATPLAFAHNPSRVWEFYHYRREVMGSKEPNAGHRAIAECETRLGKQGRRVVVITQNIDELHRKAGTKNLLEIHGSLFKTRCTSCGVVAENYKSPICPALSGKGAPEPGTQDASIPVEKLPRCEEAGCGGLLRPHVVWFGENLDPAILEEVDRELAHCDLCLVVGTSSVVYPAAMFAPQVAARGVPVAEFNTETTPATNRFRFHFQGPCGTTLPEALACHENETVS

Assay [10] has the same target. Kind of assay: Activation of human recombinant SIRT5 assessed as decrease in PDHA1-succinylation at 100 uM by Western blot analysis. The conditions noted are these: filed as activator.
Target sequence in this assay (Q9NXA8 whole entry, looked up, the tested form may be a part): as above
Assay [11] shares this target. Description: Activation of SIRT5 in human S2-013 cells assessed as decrease in GOT1 acetylation at 20 uM incubated for 24 hrs by Western blot analysis. The conditions noted are these: filed as activator.
Target sequence in this assay (Q9NXA8 whole entry, looked up, the tested form may be a part): as above
The target of assay [12] is T3, NAD-dependent protein deacetylase sirtuin-3, mitochondrial (Homo sapiens). Kind of assay: Inhibition of N-terminal his-tagged human SIRT3 (114 to 380 residues) expressed in Escherichia coli at 100 uM using ACS2-acK642 as substrate in presence of NAD+ relative to control. Put shortly: as §1
Assay [13] has as its target T2, NAD-dependent protein deacetylase sirtuin-2 (Homo sapiens). Description: Inhibition of N-terminal SUMO-tagged human SIRT2 (43 to 356 residues) expressed in Escherichia coli at 100 uM using acetylated alpha tubulin-K25 as substrate in presence of NAD+ relative to control. The essentials:
as §1

Molecules are shown by their SMILES. The source made the active and inactive calls. The rule behind the calls is not given here.

The inhibition is the percentage by which the read-out fell short of the control.

On to `CCOC(=O)C1=CN(Cc2ccccc2)C=C(C(=O)OCC)C1c1ccsc1`, for which the fold change (FC) in assay [1] was 1.5.
With `CCOC(=O)C1=CN(C(=O)c2ccccc2)C=C(C(=O)OCC)C1c1ccc(OC)cc1`, the results for the fold change (FC) in assay [1] and in assay [2] were 1.5 and 1.2, respectively.
`CCOC(=O)C1=CN(Cc2ccccc2)C=C(C(=O)OCC)C1c1ccc2ccccc2c1`: the fold change (FC) in [3] was 2; in assay [2], 1.2.
On to `CCOC(=O)C1=CN(Cc2ccccc2)C=C(C(=O)OCC)C1c1cccc2ccccc12`, for which the fold change (FC) in assay [3] worked out at 2.
On the same count and under the same terms, the same measure for `CCOC(=O)C1=CN(C(=O)c2ccccc2)C=C(C(=O)OCC)C1c1ccc(C)cc1`: 2.
With `CCOC(=O)C1=CN(Cc2ccccc2)C=C(C(=O)OCC)C1c1ccco1`, the fold change (FC) in assay [1] was found to be 1.5.
Consider `CCOC(=O)C1=CN(C(=O)c2ccccc2)C=C(C(=O)OCC)C1c1ccco1`, for which the fold change (FC) in assay [4] was found to be 2.
As for `CCOC(=O)C1=CN(C(=O)c2cccc3ccccc23)C=C(C(=O)OCC)C1c1ccccc1`, the fold change (FC) in assay [3] is 2.
Consider `CCOC(=O)C1=CN(Cc2cc(OC)c(OC)c(OC)c2)C=C(C(=O)OCC)C1c1cnc2ccccc2c1`, for which, in assay [5], the outcome was Active.
Take `CCOC(=O)C1=CN(C(=O)c2ccccc2)C=C(C(=O)OCC)C1c1ccoc1`: in assay [4], the fold change (FC) was determined as 3. Further, in assay [5], the outcome was Active.
On to `CCOC(=O)C1=CN(C(=O)c2cnc3ccccc3n2)C=C(C(=O)OCC)C1c1ccccc1`, for which the figures for the fold change (FC) in assay [1], in assay [3] and in assay [2] were 1.5, 2 and 1.2, respectively.
As to `CCOC(=O)C1=CN(C(=O)c2cnccn2)C=C(C(=O)OCC)C1c1ccccc1`, the fold change (FC) in [3] was 2; in [2] it was 1.2.
In the case of `CCOC(=O)C1=CN(C(=O)c2ccc3ccccc3c2)C=C(C(=O)OCC)C1c1ccccc1`, the fold change (FC) in assay [1] is 1.5.
As for `CCOC(=O)C1=CN(C(=O)c2cc(OC)c(OC)c(OC)c2)C=C(C(=O)OCC)C1c1ccco1`, the outcome in assay [6] was Active. Besides, the fold change (FC) in assay [7] is 2.5; in assay [4], 2.
As for `CCOC(=O)C1=CN(C(=O)c2ccccc2)C=C(C(=O)OCC)C1c1ccc(Cl)cc1`, the fold change (FC) in assay [3] was 2; in assay [2], 1.2.
Consider `CCOC(=O)C1=CN(Cc2ccccc2)C=C(C(=O)OCC)C1c1cc2ccccc2s1`, for which the fold change (FC) in [3] amounted to 2.
As to `CCOC(=O)C1=CN(C(=O)c2cc(OC)c(OC)c(OC)c2)C=C(C(=O)OCC)C1c1ccoc1`, the result in assay [6] was Active. Moreover, the fold change (FC) in assay [7] came to 2.5; in [4] it was 2.
Consider `CCOC(=O)C1=CN(Cc2ccccc2)C=C(C(=O)OCC)C1c1ccc(-c2ccccc2)cc1`, for which the fold change (FC) in assay [3] was 2.
As for `CCOC(=O)C1=CN(Cc2ccccc2)C=C(C(=O)OCC)C1c1ccccc1`, the fold change (FC) was found to be 1.5 in assay [1] and 2 in [8].
In the case of `CCOC(=O)C1=CN(C(=O)c2cc(OC)c(OC)c(OC)c2)C=C(C(=O)OCC)C1c1ccsc1`, the fold change (FC) in assay [7] was 2.5.
Turning to `CCOC(=O)C1=CN(C(=O)c2cc(OC)c(OC)c(OC)c2)C=C(C(=O)OCC)C1c1ccc(CN2CCN(C)CC2)cc1`, the fold change (FC) in assay [7] came to 2.5; in assay [4] it was 2.
For `CCOC(=O)C1=CN(C(=O)c2ccccc2)C=C(C(=O)OCC)C1c1cccc(Cl)c1`, the outcome in assay [9], in assay [10] and in assay [11] was Active. Also, the values for the fold change (FC) in assay [3] and in assay [2] were 2 and 1.2, respectively.
`CCOC(=O)C1=CN(Cc2cc(OC)c(OC)c(OC)c2)C=C(C(=O)OCC)C1c1ccccc1`: the outcome in [5] was Active.
With `CCOC(=O)C1=CN(Cc2ccccc2)C=C(C(=O)OCC)C1c1cncs1`, the inhibition was found to be 60% in assay [12] and 75% in assay [13].
In the case of `CCOC(=O)C1=CN(C(=O)c2ccccc2)C=C(C(=O)OCC)C1c1cccc(OC)c1`, the fold change (FC) came to 2 in assay [3] and 1.2 in assay [2].
`CCOC(=O)C1=CN(C(=O)c2cc(OC)c(OC)c(OC)c2)C=C(C(=O)OCC)C1c1cccc(Cl)c1`: the result in assay [5] was Active.
Turning to `CCOC(=O)C1=CN(C(=O)c2ccccc2)C=C(C(=O)OCC)C1c1ccccc1OC`, the fold change (FC) in assay [3] was 2.
As for `CCOC(=O)C1=CN(C(=O)c2cc(OC)c(OC)c(OC)c2)C=C(C(=O)OCC)C1c1cccc(C)c1`, in assay [5], the result was Active.
Turning to `CCOC(=O)C1=CN(C(=O)c2ccccc2)C=C(C(=O)OCC)C1c1ccccc1Cl`, the fold change (FC) in assay [3] came to 2.
With `CCOC(=O)C1=CN(C(=O)c2cc(OC)c(OC)c(OC)c2)C=C(C(=O)OCC)C1c1cccc(F)c1`, in assay [5], the outcome was Active.
